Measured values: publication PMC9586919 (ACS infectious diseases, 2021)
“Also recorded” adds a separate entry of the source. Where two headings read alike, the source gives them in different places.

Tests used:
T. vaginalis [1] = conditions: cited from earlier work
[2] = tested on: T. vaginalis trophozoites of the metronidazole-sensitive strain G3; experiment: Resorufin-based drug sensitivity assay; type: cell-based, Trichomonas vaginalis; conditions: for EC50: Trichomonas vaginalis
[3] = tested on: Human Embryonic Kidney (HEK) cells; experiment: Toxicity against Human Embryonic Kidney; type: cell-based; conditions: for S.I. (Selectivity Index): HEK versus T. vaginalis
[4] = mouse models of Chagas' disease; cited from earlier work
T. vaginalis [5] = experiment: Fluorescence microscopy; type: cell-based, Trichomonas vaginalis; conditions: 2×EC50
Method in brief: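 Samples from the growth-curve cultures, taken at 8-h intervals, were centrifuged twice at 2600 × g for 10 min at 4 °C, with a PBS pH 7.4 wash in between. Cells were air-dried 30 min on poly-L-lysine slides, fixed 15 min in 4% paraformaldehyde/PBS, washed, and mounted in antifade medium with DAPI. Nuclear volumes were measured from Z-stacks. Cultures were passaged at 24 h to 1.32×10^5 cells/mL.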

T. foetus strain D1 = experiment: In vitro activity against T. foetus; type: cell-based, Tritrichomonas foetus
[6] = tested on: T. vaginalis strain F1623; experiment: In vitro activity against T. vaginalis F1623; type: cell-based, Trichomonas vaginalis; conditions: T. vaginalis strain F1623, same assay as T. foetus
[7] = tested on: T. foetus D1 trophozoites; experiment: Murine model of vaginal trichomonad infection; type: in vivo, BALB/c mice
Method in brief: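 Freshly weaned (21–24 days) female BALB/c mice were infected intravaginally with 10^6 mid-log T. foetus D1 trophozoites in 5 µL growth medium. One day later they received five doses over three days (1 on day 1, 2 on each of days 2 and 3). Doses were either oral gavage of 25 mg/kg per dose as a suspension in 1% hypromellose, 50 µL, or intravaginal 50 µg in 5 µL; controls received solvent. Live trophozoites in 30 µL PBS vaginal washes were counted in a chamber on day 4.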

[8] = tested on: T. vaginalis trophozoites; experiment: Growth curve assay; type: cell-based, Trichomonas vaginalis; conditions: 2×EC50, continuous exposure 56 h, passage after 24 h
[9] = read-out: EC50 T. vaginalis, resorufin assay, 24 h + 2 h, 2% O2/98% N2, average of at least 3 independent determinations and SD
[10] = Homo sapiens, HEK293, read-out: EC50 HEK
[11] = read-out: EC50 HEK, HEK cells, average of at least 3 independent determinations and SD

2-F, 2’-deoxyadenosine
antitrichomonal activity (T. vaginalis [1]): ~100 nM

2’-F,2’-deoxyadenosine
antitrichomonal efficacy (T. vaginalis [1]): substantial antitrichomonal efficacy

Nc1ncnc2c1ncn2[C@@H]1O[C@H](CO)[C@@H](O)[C@@H]1F [2’-deoxy-2’-fluoroarabinoadenosine]
antitrichomonal efficacy (T. vaginalis [1]): substantial antitrichomonal efficacy

Nc1nc(F)nc2nc[nH]c12 [Compound 2-F-adenine, 2-F-adenine]
antitrichomonal activity (T. vaginalis [1]): ~100 nM

Nc1ncnc2c1c(-c1ccc(Cl)c(Cl)c1)cn2[C@@H]1O[C@H](CO)[C@@H](O)[C@H]1O [FH3147, 7-deaza,7-(3,4-dichlorophenyl)adenosine]
in vitro anti-T. vaginalis activity (EC50) described in words [2]: double-digit nanomolar | EC50 [2, 9]: 29 ± 3 nM | S.I. (Selectivity Index) [3]: >10,000 | EC50 [3, 10]: > 200 µM

Nc1ncnc2c1c(-c1ccccc1F)cn2[C@@H]1O[C@H](CO)[C@@H](O)[C@H]1O [FH7435]
EC50 [3, 11]: > 200 µM

Nc1ncnc2c1c(-c1cccc(Cl)c1)cn2[C@@H]1O[C@H](CO)[C@@H](O)[C@H]1O [FH8459]
EC50 [3, 11]: > 200 µM

Nc1ncnc2c1c(-c1cc(Cl)cc(Cl)c1)cn2[C@@H]1O[C@H](CO)[C@@H](O)[C@H]1O [FH8460]
EC50 [3, 11]: > 200 µM

Nc1ncnc2c1c(-c1ccccc1)cn2[C@@H]1O[C@H](CO)C[C@H]1O [FH8480]
in vitro anti-T. vaginalis activity (EC50) described in words [2]: low micromolar

Cc1ccc(-c2cn([C@@H]3O[C@H](CO)C[C@H]3O)c3ncnc(N)c23)cc1 [FH8481]
in vitro anti-T. vaginalis activity (EC50) described in words [2]: low micromolar | EC50 [3, 11]: > 200 µM

COc1ccc(-c2cn([C@@H]3O[C@H](CO)C[C@H]3O)c3ncnc(N)c23)cc1 [FH8494]
EC50 [3, 11]: > 200 µM

Nc1ncnc2c1c(-c1ccc(Cl)cc1)cn2[C@@H]1O[C@H](CO)C[C@H]1O [FH8512]
EC50 [3, 11]: > 200 µM | ill effects on the animals [4]: without any apparent ill effects

Nc1ncnc2c1c(-c1ccc(Cl)c(Cl)c1)cn2[C@@H]1O[C@H](CO)C[C@H]1O [FH8513]
EC50 [3, 11]: > 200 µM

CC(C)c1ccc(-c2cn([C@@H]3O[C@H](CO)C[C@H]3O)c3ncnc(N)c23)cc1 [FH9574]
EC50 [3, 11]: 94 ± 9 µM

Nc1ncnc2c1c(-c1ccc3ccccc3c1)cn2[C@@H]1O[C@H](CO)C[C@H]1O [FH9575]
EC50 [3, 11]: 44 ± 5 µM

Nc1ncnc2c1c(-c1ccc(C(F)(F)F)cc1)cn2[C@@H]1O[C@H](CO)C[C@H]1O [FH9576]
EC50 [3, 11]: 148 ± 22 µM | cell morphology / nuclei (DAPI) (T. vaginalis [5]; 16 h continuous incubation): cells still looked normal at 16 h

Nc1ncnc2c1c(-c1ccc(OC(F)(F)F)cc1)cn2[C@@H]1O[C@H](CO)C[C@H]1O [FH9577]
cell morphology / nuclei (DAPI) (T. vaginalis [5]; 16 h continuous incubation): looked healthy at 16 h | cell morphology / nuclei (DAPI) (T. vaginalis [5]; 24 h continuous incubation): clearly displayed multiple nuclei at 24 h

Nc1ncnc2c1c(-c1ccc(Cl)cc1Cl)cn2[C@@H]1O[C@H](CO)C[C@H]1O [FH9581]
EC50 [3, 11]: > 200 µM

Nc1ncnc2c1c(-c1ccc([N+](=O)[O-])cc1)cn2[C@@H]1O[C@H](CO)C[C@H]1O [FH9582]
EC50 [3, 11]: > 200 µM

Nc1ncnc2c1c(-c1cccc(Cl)c1)cn2[C@@H]1O[C@H](CO)C[C@H]1O [FH10641]
EC50 [3, 11]: > 200 µM

Cc1ccc(-c2cn([C@@H]3O[C@H](CO)C[C@H]3O)c3ncnc(N)c23)cc1Cl [FH10644]
EC50 [3, 11]: 94 ± 9 µM

COc1ccc(-c2cn([C@@H]3O[C@H](CO)C[C@H]3O)c3ncnc(N)c23)cc1Cl [FH10645]
EC50 [3, 11]: > 200 µM

CCc1ccc(-c2cn([C@@H]3O[C@H](CO)C[C@H]3O)c3ncnc(N)c23)cc1 [FH10647]
EC50 [3, 11]: 133 ± 2 µM

Cc1cc(-c2cn([C@@H]3O[C@H](CO)C[C@H]3O)c3ncnc(N)c23)ccc1Cl [FH10648]
EC50 [3, 11]: 146 ± 13 µM

COc1cc(-c2cn([C@@H]3O[C@H](CO)C[C@H]3O)c3ncnc(N)c23)ccc1Cl [FH10649]
EC50 [3, 11]: 178 ± 6 µM

Cc1ccc(-c2cn([C@@H]3O[C@H](CO)C[C@H]3O)c3ncnc(N)c23)cc1C [FH10653]
EC50 [3, 11]: 168 ± 19 µM

Nc1ncnc2c1c(C1CCCCC1)cn2C1OC(CO)CC1O (stereo not drawn) [FH10669]
in vitro anti-T. vaginalis activity (EC50) described in words [2]: very weak activity

Nc1ncnc2c1c(-c1ccc(F)cc1)cn2[C@@H]1O[C@H](CO)C[C@H]1O [FH10680]
in vitro anti-T. vaginalis activity (EC50) described in words [2]: low micromolar | EC50 [3, 11]: > 200 µM

Nc1ncnc2c1c(-c1ccc(F)c(Cl)c1)cn2[C@@H]1O[C@H](CO)C[C@H]1O [FH10681]
EC50 [3, 11]: > 200 µM

Nc1ncnc2c1c(-c1ccc(F)c(F)c1)cn2[C@@H]1O[C@H](CO)C[C@H]1O [FH10682]
EC50 [3, 11]: > 200 µM

Nc1ncnc2c1c(-c1ccc(Cl)c(F)c1)cn2[C@@H]1O[C@H](CO)C[C@H]1O [FH10683]
EC50 [3, 11]: 151 ± 1 µM

Nc1ncnc2c1c(-c1ccc(C(F)(F)F)cc1)cn2[C@@H]1O[C@H](CO)[C@@H](O)[C@H]1O [FH11704]
EC50 [3, 11]: > 200 µM

Cc1ccc(-c2cn([C@@H]3O[C@H](CO)[C@@H](O)[C@H]3O)c3ncnc(N)c23)cc1C [FH13820]
EC50 [3, 11]: > 200 µM

Nc1ncnc2c1c(-c1ccc(F)cc1)cn2[C@@H]1O[C@H](CO)[C@@H](O)[C@H]1O [MS1001]
EC50 [3, 11]: > 200 µM

Nc1ncnc2c1c(-c1ccccc1)cn2[C@@H]1O[C@H](CO)[C@@H](O)[C@H]1O [TH1004, 7-deaza-7-phenyladenosine]
EC50 [2, 9]: 440 ± 59 nM | S.I. (Selectivity Index) [3]: >465 | EC50 [3, 10]: > 200 µM | cell morphology / nuclei (DAPI) (T. vaginalis [5]; 24 h continuous incubation): the cell membrane appears to be disintegrating and multiple nuclei are present in some cells

Cc1ccc(-c2cn([C@@H]3O[C@H](CO)[C@@H](O)[C@H]3O)c3ncnc(N)c23)cc1 [TH1011]
in vitro anti-T. vaginalis activity (EC50) described in words [2]: double-digit nanomolar | EC50 [3, 11]: > 200 µM

Nc1ncnc2c1c(-c1ccc(Cl)cc1)cn2[C@@H]1O[C@H](CO)[C@@H](O)[C@H]1O [TH1012]
in vitro anti-T. vaginalis activity (EC50) described in words [2]: double-digit nanomolar | EC50 [3, 11]: > 200 µM | EC50 (T. foetus strain D1): 13.9 µM | EC50 [6]: 180 nM | adverse effects during the treatment period ([7]; oral 5×25 mg/kg or topical 1%, 25 mg/kg): No adverse effects were observed; also recorded: without any apparent ill effects | effect on infection (live trophozoites in vaginal washes on day 4) ([7]; topical intravaginal, 1% (50 μg per dose), five doses over three days): almost complete eradication of the infection; also recorded: almost completely eradicated the T. foetus infection; also recorded: strongly inhibited T. foetus infection in mice | cell morphology / nuclei (DAPI) (T. vaginalis [5]; 24 h continuous incubation): displayed multiple nuclei at 24 h | ill effects on the animals [4]: without any apparent ill effects

COc1ccc(-c2cn([C@@H]3O[C@H](CO)[C@@H](O)[C@H]3O)c3ncnc(N)c23)cc1 [TH1013]
EC50 [3, 11]: > 200 µM

Nc1ncnc2c1ncn2[C@@H]1O[C@H](CO)[C@@H](O)[C@@H]1O [adenine arabinoside]
antitrichomonal efficacy (T. vaginalis [1]): substantial antitrichomonal efficacy

Cc1ncc([N+](=O)[O-])n1CCO [metronidazole, reference compound]
EC50 ([2]; BD pouch bags incubation, n=16): 260 ± 20 nM | EC50 ([2]; confirmation experiments, n=9, unit inferred): 530 ± 100 nM | EC50 ([2]; in-pod incubation, n=16): 280 ± 20 nM | EC50 ([2]; introduction, hit criterion): ~300 nM | effect on T. vaginalis growth [8]: managed a modest amount of growth before arrest and population decline
